In brackets after ≈: the same amount, converted by molar mass.
Key:
Plasmodium berghei [1] = assay: Antiplasmodial activity against Plasmodium berghei NK65 infected in Swiss Webster mice (Mus musculus) assessed as average parasitaemia at 200 mg/kg, perorally administered 1 day after infection measured after 10 days post infection; type: functional; conditions: Plasmodium berghei, NK65, route oral
How it was run: (§1)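 Male Swiss Webster mice (18-20 g, ≥5/group) inoculated i.p. with 2×10^7 P. berghei NK-65 parasitized RBC, given a single oral dose (100 μl, SSV or dilute HCl vehicle); parasitemia by Giemsa-stained tail blood smears days 5–28; activity as % decrease versus untreated controls on day 5.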

Plasmodium berghei [2] = assay: Antiplasmodial activity against Plasmodium berghei NK65 infected in Swiss Webster mice (Mus musculus) assessed as inhibition of parasitaemia at 10 mg/kg, perorally administered 1 day after infection for 3 days measured after 5 days post infection; type: functional; conditions: route oral
How it was run: (§2)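 Male Swiss Webster mice (18-20 g, ≥5/group) inoculated i.p. with 2×10^7 P. berghei NK-65 parasitized RBC; oral dosing (100 μl, SSV or dilute HCl vehicle) once daily for 3 days from day 1; Giemsa-stained tail blood smears days 5–28; inhibition is % decrease versus untreated controls on day 5.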

Plasmodium berghei [3] = assay: Antiplasmodial activity against Plasmodium berghei NK65 infected in Swiss Webster mice (Mus musculus) assessed as average parasitaemia at 3.3 mg/kg, perorally administered 1 day after infection for 3 days measured after 21 days post infection; type: functional; conditions: route oral; how it was run: as §2
HeLa [4] = assay: Cytotoxicity against human HeLa cells after 48 hrs by trypan blue exclusion assay; type: functional
HeLa [5] = assay: Cell cycle arrest in human HeLa cells assessed as increase in S phase accumulation at 20 uM after 24 hrs by FACS analysis; type: functional
Mus musculus [6] = assay: Toxicity in Plasmodium berghei NK65 infected Swiss Webster mice (Mus musculus) assessed as behavioral change at 100 mg/kg, perorally; type: organism-based; design: dose 100 mg/kg, route oral; conditions: in vivo, po
How it was run: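 P. berghei NK-65 infection in male Swiss Webster mice (18-20 g; 2×10^7 parasitized erythrocytes i.p.; ≥5 per group). A single oral dose of 100 μl, diluted in SSV or 0.01 M HCl, then observation for toxicity signs and body weight. Parasitemia read from Giemsa-stained tail smears from day 5 through day 28. Mice free of parasitemia through day 28 counted as cured.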

[7] = Selectivity index, ratio of IC50 for african green monkey (Cercopithecus aethiops) Vero cells to IC50 for chloroquine-sensitive Plasmodium falciparum; type: toxicity, cell-based
Plasmodium berghei [8] = assay: Antiplasmodial activity against Plasmodium berghei NK65 infected in Swiss Webster mice (Mus musculus) assessed as average parasitaemia at 100 mg/kg, perorally administered 1 day after infection measured after 7 days post infection; type: functional; conditions: route oral
Vero = assay: Cytotoxicity against african green monkey Vero cells after 48 hrs by neutral red assay; type: cell-based; conditions: chlorocebus sabaeus
How it was run: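 Vero cells seeded at 25,000/well and grown 24 h, then exposed to serially diluted samples for 48 h. Viable cells measured by neutral red assay, with doxorubicin as positive control. IC50 taken from dose-response curves.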

HeLa [9] = assay: Cell cycle arrest in human HeLa cells assessed as increase in S phase accumulation at 5 uM after 24 hrs by FACS analysis; type: functional
Plasmodium berghei [10] = assay: Antiplasmodial activity against Plasmodium berghei NK65 infected in Swiss Webster mice (Mus musculus) assessed as average parasitaemia at 100 mg/kg, perorally administered 1 day after infection measured after 14 days post infection; type: functional; conditions: route oral; how it was run: as §1
Plasmodium berghei [11] = assay: Antiplasmodial activity against Plasmodium berghei NK65 infected in Swiss Webster mice (Mus musculus) assessed as inhibition of parasitaemia at 1.1 mg/kg, perorally administered 1 day after infection for 3 days measured after 5 days post infection; type: functional; conditions: route oral; how it was run: as §2
Plasmodium berghei [12] = assay: Antiplasmodial activity against Plasmodium berghei NK65 infected in Swiss Webster mice (Mus musculus) assessed as parasitaemia cure at 200 mg/kg, perorally administered 1 day after infection measured after 28 days post infection; type: functional; conditions: Plasmodium berghei, NK65, route oral
How it was run: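 Male Swiss Webster mice (18-20 g), at least 5 per group, were inoculated ip with 2×10^7 P. berghei NK-65-parasitized red cells from a donor mouse and given a single oral dose (100 μl). Stock was made in SSV or 0.1 M HCl and diluted in SSV or 0.01 M HCl. Parasitemia was read from Giemsa-stained tail blood smears from day 5 to day 28. Cure meant no parasitemia through day 28.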

Plasmodium berghei [13] = assay: Antiplasmodial activity against Plasmodium berghei NK65 infected in Swiss Webster mice (Mus musculus) assessed as inhibition of parasitaemia at 200 mg/kg, perorally administered 1 day after infection measured after 5 days post infection; type: functional; conditions: Plasmodium berghei, NK65, route oral; how it was run: as §1
Mus musculus [14] = species: Mus musculus; assay: Toxicity in Plasmodium berghei NK65 infected Swiss Webster mice (Mus musculus) assessed as weight loss until day 5 of post infection; type: organism-based; conditions: in vivo
Plasmodium berghei [15] = assay: Antiplasmodial activity against Plasmodium berghei NK65 infected in Swiss Webster mice (Mus musculus) assessed as average parasitaemia at 10 mg/kg, perorally administered 1 day after infection for 3 days measured after 21 days post infection; type: functional; conditions: route oral
Plasmodium berghei [16] = assay: Antiplasmodial activity against Plasmodium berghei NK65 infected in Swiss Webster mice (Mus musculus) assessed as survivability at 3.3 mg/kg, perorally administered 1 day after infection for 3 days measured after 28 days post infection; type: functional; conditions: route oral
How it was run: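 Male Swiss Webster mice (18-20 g), at least 5 per group, inoculated i.p. with 2×10^7 P. berghei NK-65-parasitized red cells from a donor mouse. Oral dosing (100 μl, in SSV or 0.01 M HCl dilutions) from day one post-infection on a 3-day schedule (modified Peters test). Giemsa-stained tail-blood smears read from day 5 to day 28. Cure means no parasitemia through day 28.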

Work on `O[C@]12C=C(c3nccc4c3[nH]c3ccccc34)[C@@H]3CCN(CCCC/C=C\CC1)C[C@@]31C[C@@H]3/C=C\CCCCN3[C@H]12` [MANZAMINE A] yielded an inhibition in vivo at 200 mg/kg (Plasmodium berghei [1]) of 0%, an inhibition in vivo at 10 mg/kg (Plasmodium berghei [2]) of 98% and an inhibition in vivo at 3.3 mg/kg (Plasmodium berghei [3]) of 21.6%. The Activity (HeLa [4]) was 2 µg/mL, the Activity (HeLa [5]) was 67.2% and the Activity (Mus musculus [6]) was “Non-toxic”. The “Ratio IC50” value [7] was 44, the inhibition in vivo at 100 mg/kg (Plasmodium berghei [8]) was 0% and the IC50 (Vero) was 0.2 µg/mL (≈ 0.364 µM). It also gave an Activity (HeLa [9]) of 56.3%, an inhibition in vivo at 100 mg/kg (Plasmodium berghei [10]) of 0% and an inhibition in vivo at 1.1 mg/kg (Plasmodium berghei [11]) of 75%. For the same compound, the inhibition in vivo at 200 mg/kg (Plasmodium berghei [12]) was 100%, the inhibition in vivo at 200 mg/kg (Plasmodium berghei [13]) was 100% and the Activity (Mus musculus [14]) was “Toxic”. For the same compound, the inhibition in vivo at 10 mg/kg (Plasmodium berghei [15]) was 1.9% and the inhibition in vivo at 3.3 mg/kg (Plasmodium berghei [16]) was 100%.
